Assays:
[1] = test system: Mycobacterium tuberculosis; test: Activity against Mycobacterium tuberculosis H37Ra; format: functional
How it was run: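 Microbroth dilution in microtiter plates. H37Ra grown in Middlebrook 7H9 to OD650 0.4-0.6, then diluted to OD650 0.01. 100 µL of cells added to serial compound dilutions and incubated 37 °C for 8 days, growth read visually. MIC90 taken as wells with >90% growth inhibition; isoniazid positive control on every plate.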

[2] = test system: Mycobacterium tuberculosis; test: Viable Mycobacterium tuberculosis in lungs of infected Mice after an 8-day drug treatment; Dose is 300 mg/kg; format: functional, Lung
How it was run: (§1)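 C57BL/6 interferon-γ gene-depleted (GKO) mice infected by low-dose aerosol. Eight daily treatments started 18 days postinfection. At day 28, lung and spleen homogenates serially diluted onto Middlebrook 7H11 agar and incubated 4 weeks at 37 °C. CFU log-transformed and reported ±SEM; one-way Dunnett multiple-comparison ANOVA, significance at 95% confidence.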

[3] = test system: Mycobacterium tuberculosis; test: Viable Mycobacterium tuberculosis in spleen of infected Mice after an 8-day drug treatment; Dose is 300 mg/kg; format: functional; how it was run: as §1
[4] = target: UDP-galactopyranose mutase (Mycobacterium tuberculosis, UniProt P9WIQ1); test: Inhibition of Mycobacterium tuberculosis UDP-galactose mutase expressed in Escherichia coli UDP-6 [3H]- Galf; set-up: species or system H37Rv
Sequence of UDP-galactopyranose mutase (P9WIQ1 whole entry): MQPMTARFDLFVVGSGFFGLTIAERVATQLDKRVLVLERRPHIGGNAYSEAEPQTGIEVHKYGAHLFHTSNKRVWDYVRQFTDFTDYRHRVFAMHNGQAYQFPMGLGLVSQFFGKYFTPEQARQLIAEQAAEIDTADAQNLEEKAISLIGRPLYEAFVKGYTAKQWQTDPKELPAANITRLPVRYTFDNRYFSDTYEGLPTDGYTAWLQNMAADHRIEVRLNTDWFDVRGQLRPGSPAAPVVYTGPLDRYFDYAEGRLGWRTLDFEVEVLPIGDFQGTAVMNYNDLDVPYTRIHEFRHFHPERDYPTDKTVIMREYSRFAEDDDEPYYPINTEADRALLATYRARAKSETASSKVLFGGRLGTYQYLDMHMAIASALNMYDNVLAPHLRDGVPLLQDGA
How it was run: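 Reverse-direction radiometric Glf assay on crude soluble enzyme extract, preactivated 30 min at 37 °C in 25 mM MOPS with NADH and FAD. Each 25 µL well held MOPS pH 7.2, MgCl2, NADH, FAD, 2.3 µg protein, 20 pmol UDP-6-[3H]Galf and 1 µL DMSO. Inhibitors at 100-6.3 µM; reaction 5-20 min. Conversion read by HPLC or periodate filter-plate counting; IC50 calculated.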

Vero = test: Selectivity is the ratio of cytotoxicity compared to TBMIC; format: functional
How it was run: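 Ratio of VERO cell toxicity IC50 to M. tuberculosis H37Ra MIC. VERO monolayers were exposed to 3-fold compound dilutions for 72 h, and viability was read by tetrazolium reduction at 490 nm, with untreated and SDS-lysed cells as 0% and 100%. MIC was by microbroth dilution in 7H9 (OD650 0.01 inoculum), 37 °C for 8 days, with visual 90% growth inhibition.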

[5] = The protein binding is expressed as percent bound as determined by VolSurf; format: ADME; settings: read-out: Protein binding (converted)
[6] = test system: Mycobacterium tuberculosis; test: Viable Mycobacterium tuberculosis in spleen of infected Mice after an 8-day drug treatment; Dose is 150 mg/kg; format: functional; how it was run: as §1
[7] = test system: Mycobacterium tuberculosis; test: Viable Mycobacterium tuberculosis in lungs of infected Mice after an 8-day drug treatment; Dose is 150 mg/kg; format: functional, Lung; how it was run: as §1
[8] = test system: Mycobacterium tuberculosis; test: Viable Mycobacterium tuberculosis in spleen of infected Mice after an 8-day drug treatment; Dose is 25 mg/kg; format: functional; how it was run: as §1
[9] = test system: Mycobacterium tuberculosis; test: Viable Mycobacterium tuberculosis in lungs of infected Mice after an 8-day drug treatment; Dose is 25 mg/kg; format: functional, Lung; how it was run: as §1

| SMILES | TBMIC [1] | Activity [2] | Activity [3] | IC50 [4] | Selectivity index (Vero) | fraction unbound [5] | Activity [6] | Activity [7] | Activity [8] | Activity [9] |
| --- | --- | --- | --- | --- | --- | --- | --- | --- | --- | --- |
| O=C(Nc1cccc(Cl)c1)c1ccc([N+](=O)[O-])o1 | 0.8 µg/mL | 8.3 log CFU | 7.3 log CFU | 56.3 µM | 8.6 | – | – | – | – | – |
| CN(C(=O)c1ccc([N+](=O)[O-])o1)c1ccccc1 | 3.12 µg/mL | – | – | 260 µM | 7.6 | 0.332 | – | – | – | – |
| COc1ccc(CCNC(=O)c2ccc([N+](=O)[O-])o2)cc1OC | 0.4 µg/mL | – | – | 165 µM | 68.6 | 0.303 | – | – | – | – |
| O=C(Nc1cc[nH]n1)c1ccc([N+](=O)[O-])o1 | 6.25 µg/mL | – | – | 729 µM | 1.2 | 0.513 | – | – | – | – |
| O=C(NC1CCCCC1)c1ccc([N+](=O)[O-])o1 | 3.1 µg/mL | – | – | 281 µM | 2.9 | 0.352 | – | – | – | – |
| O=C(NC1CCc2ccccc21)c1ccc([N+](=O)[O-])o1 (configuration not stated) | 3.1 µg/mL | – | – | 264 µM | 3.3 | 0.23 | – | – | – | – |
| COc1cccc(CNC(=O)c2ccc([N+](=O)[O-])o2)c1OC | 1.2 µg/mL | – | – | 464 µM | – | 0.356 | – | – | – | – |
| COc1ccc(NC(=O)c2ccc([N+](=O)[O-])o2)cc1 | 0.4 µg/mL | – | – | 160 µM | 53.6 | 0.369 | – | – | – | – |
| O=C(Nc1cccnc1)c1ccc([N+](=O)[O-])o1 | 6.25 µg/mL | – | – | 206 µM | 2.1 | 0.447 | – | – | – | – |
| O=C(Nc1cccc(OCc2ccccc2)c1)c1ccc([N+](=O)[O-])o1 | 12.5 µg/mL | – | – | 82.8 µM | – | 0.13 | – | – | – | – |
| O=C(NC12CC3CC(CC(C3)C1)C2)c1ccc([N+](=O)[O-])o1 | 3.1 µg/mL | – | – | 169 µM | – | – | – | – | – | – |
| COc1cccc2sc(NC(=O)c3ccc([N+](=O)[O-])o3)nc12 | 1.6 µg/mL | – | – | 210 µM | – | 0.257 | – | – | – | – |
| COc1cccc(NC(=O)c2ccc(S(=O)(=O)c3ccccc3)o2)c1 | 6.25 µg/mL | – | – | 64.4 µM | 4.1 | 0.485 | – | – | – | – |
| O=C(Nc1ccccn1)c1ccc([N+](=O)[O-])o1 | 3.12 µg/mL | – | – | 227 µM | 3.5 | 0.438 | – | – | – | – |
| O=C(NCc1ccccn1)c1ccc([N+](=O)[O-])o1 | 0.8 µg/mL | – | – | 481 µM | – | 0.427 | – | – | – | – |
| O=C(NCc1ccccc1Cl)c1ccc([N+](=O)[O-])o1 | 1.6 µg/mL | – | – | 53.4 µM | 7.3 | 0.313 | – | – | – | – |
| COc1ccc(CCNC(=O)c2ccc([N+](=O)[O-])o2)cc1 | 0.8 µg/mL | – | – | 58.6 µM | 25.6 | 0.288 | – | – | – | – |
| COc1cccc(NC(=O)c2ccc([S+]([O-])c3ccccc3)o2)c1 (configuration not stated) | 6.25 µg/mL | – | – | – | 10.4 | 0.39 | – | – | – | – |
| COc1ccc(CNC(=O)c2ccc([N+](=O)[O-])o2)cc1OC | 0.2 µg/mL | 6.5 log CFU | 6 log CFU | 75.1 µM | 90.9 | 0.363 | – | – | – | – |
| O=C(NCc1ccco1)c1ccc([N+](=O)[O-])o1 | 6.25 µg/mL | – | – | 246 µM | 0.7 | 0.38 | – | – | – | – |
| COc1ccc(N(C)C(=O)c2ccc([N+](=O)[O-])o2)cc1 | 6.25 µg/mL | – | – | 500 µM | 4 | 0.395 | – | – | – | – |

| SMILES | TBMIC [1] | Activity [2] | Activity [3] | IC50 [4] | Selectivity index (Vero) | fraction unbound [5] | Activity [6] | Activity [7] | Activity [8] | Activity [9] |
| --- | --- | --- | --- | --- | --- | --- | --- | --- | --- | --- |
| O=C(Nc1cccc(F)c1)c1ccc([N+](=O)[O-])o1 | 0.8 µg/mL | 8.4 log CFU | 7 log CFU | 112 µM | 11.6 | 0.334 | – | – | – | – |
| COc1cc(CNC(=O)c2ccc([N+](=O)[O-])o2)cc(OC)c1OC | 0.8 µg/mL | – | – | 184 µM | 29.5 | 0.344 | – | – | – | – |
| COc1ccc(CNC(=O)c2ccc([N+](=O)[O-])o2)cc1 | 0.1 µg/mL | – | – | 416 µM | 163.6 | 0.347 | – | – | – | – |
| O=C(Nc1cccc(Br)c1)c1ccc([N+](=O)[O-])o1 | 0.6 µg/mL | – | – | 35.4 µM | 9.6 | 0.311 | – | – | – | – |
| N#Cc1ccc(NC(=O)c2ccc([N+](=O)[O-])o2)cc1 | 0.8 µg/mL | – | – | 393 µM | 4.4 | 0.249 | – | – | – | – |
| C[C@H](NC(=O)c1ccc([N+](=O)[O-])o1)c1ccccc1 | 1.6 µg/mL | – | – | 146 µM | 16 | 0.259 | – | – | – | – |
| O=C(Nc1ccccc1)c1ccc([N+](=O)[O-])o1 | 0.8 µg/mL | – | – | 94.7 µM | 2.7 | 0.325 | – | – | – | – |
| O=C(Nc1ccncc1)c1ccc([N+](=O)[O-])o1 | 3.12 µg/mL | – | – | 184 µM | 2.2 | 0.446 | – | – | – | – |
| C[C@@H](NC(=O)c1ccc([N+](=O)[O-])o1)c1ccccc1 | 3.1 µg/mL | – | – | 150 µM | 7.6 | 0.289 | – | – | – | – |
| O=C(c1ccc([N+](=O)[O-])o1)N1CCc2ccccc21 | 0.8 µg/mL | – | – | – | 9.9 | 0.25 | – | – | – | – |
| COc1ccc(CNC(=O)c2ccc([N+](=O)[O-])o2)c(OC)c1 | 0.4 µg/mL | – | – | 111 µM | 13.5 | 0.409 | – | – | – | – |
| O=C(Nc1cnccn1)c1ccc([N+](=O)[O-])o1 | 6.25 µg/mL | – | – | 692 µM | – | 0.528 | – | – | – | – |
| COc1cccc(NC(=O)c2ccc([N+](=O)[O-])o2)c1 | 0.8 µg/mL | – | – | 160 µM | 23.3 | 0.364 | 7.2 log CFU | 8 log CFU | – | – |
| O=C(Nc1cccc(O)c1)c1ccc([N+](=O)[O-])o1 | 1.6 µg/mL | – | – | 314 µM | 7.8 | 0.391 | – | – | – | – |
| O=C(NC1CCCc2ccccc21)c1ccc([N+](=O)[O-])o1 (configuration not stated) | – | – | – | 112 µM | – | – | – | – | – | – |
| COc1cc(NC(=O)c2ccc([N+](=O)[O-])o2)ncn1 | 1.6 µg/mL | – | – | – | – | 0.469 | – | – | – | – |
| COc1ccccc1CNC(=O)c1ccc([N+](=O)[O-])o1 | 1.6 µg/mL | – | – | 358 µM | – | 0.335 | – | – | – | – |
| O=C(NCCc1ccccc1)c1ccc([N+](=O)[O-])o1 | 1.6 µg/mL | – | – | 315 µM | 15.7 | 0.246 | – | – | – | – |
| NNC(=O)c1ccncc1 [ISONIAZID] | – | – | – | – | – | – | – | – | 3.2 log CFU | 5.5 log CFU |
| Cc1ncc([N+](=O)[O-])n1CCO [METRONIDAZOLE] | – | – | – | – | – | – | 6.9 log CFU | 8.5 log CFU | – | – |
